Results taken from PMC3590845 (Bioorganic & medicinal chemistry, 2012).

Experiments:
[1] = GSH-activated NO release by chemiluminescence; assay type: physicochemical; settings: 4 mM GSH; for NO yield (mol)/mol of compound mean (SE): pH 7.4 phosphate buffer, 37 °C; for NO release on reaction with GSH (in words): chemiluminescence assay
How it was run: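 Pre-warmed (37 °C) pH 7.4 phosphate buffer with 4 mM GSH was sparged with inert gas until the detector response was steady. Test compound was then injected to start the reaction, and NO release was followed over time. The integrated release curve gave mol NO released per mol compound.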

H1703 cells [2] = test: In vitro metabolism in cells followed by LC/MS; assay type: in vitro ADME, human; settings: compound 12 at 5 μM for 5, 30 and 60 min
How it was run: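 H1703 cells were plated in flasks, incubated overnight at 37 °C, then exposed to test compound. At each time point, cells were scraped into 10 mM HCl and lysed by freeze–thaw, then 5-sulfosalicylic acid was added. After spinning at 8000×g for 10 min, supernatants were run on C18 LC/MS (APCI positive ions, water/acetonitrile/0.1% formic acid gradient). Parent and arylated-GSH ions were tracked as extracted ion chromatograms.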

[3] = system: H1703 cells xenografted in athymic mice; test: H1703 xenograft in athymic mice; assay type: in vivo; settings: 20 μmol/kg ip, five times a week for four weeks
How it was run: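 H1703 cells (5 × 10^6) were injected s.c. into one flank of 7-week-old female athymic NCr-nu/nu mice. Dosing started once tumors reached 2 × 2 × 2 mm3, typically after four weeks. Test compound was given as Pluronic P123 micelles, and controls received vehicle (2.25% Pluronic P123 in PBS) ip. Body weights were recorded three times weekly.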

H1703 cells [4] = test: Western blot of stress signaling and apoptosis; assay type: cell-based, human; settings: 1 μM
How it was run: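 After treatment of H1703 cells, lysates were immunoblotted for caspase 3, caspase 7, PARP, phospho-SAPK/JNK, phospho-c-jun and ATF3. PARP was scored as the full-length band versus the 89-kDa cleaved fragment.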

| Structure (SMILES) | NO yield (mol)/mol of compound mean (SE) [1] | Decomposition / metabolic turnover in cells (H1703 cells [2]) | NO release on reaction with GSH (in words) [1] | Body weights [3] | ATF3 level (H1703 cells [4]) | Apoptosis (cleavage of PARP and caspases 3 and 7) (H1703 cells [4]) | SAPK/JNK stress signaling pathway (H1703 cells [4]; phosphorylation of SAPK/JNK and c-jun after 4 h) |
| --- | --- | --- | --- | --- | --- | --- | --- |
| CCOC(=O)N1CCCN(/[N+]([O-])=N/Oc2ccc([N+](=O)[O-])cc2[N+](=O)[O-])CC1 [Compound 2, reference compound] | 2.00 (0.04) mol/mol of compound | – | – | – | – | – | – |
| CCOC(=O)N1CCN(/[N+]([O-])=N/Oc2ccc([N+](=O)[O-])cc2C#N)CC1 [Compound 12] | 2.04 (0.01) mol/mol of compound | over 1 h | essentially quantitative amounts of NO | did not affect body weights | upregulated | activated within 4 h | activated |
| CCOC(=O)N1CCN(/[N+]([O-])=N/Oc2ccc(C#N)cc2[N+](=O)[O-])CC1 [Compound 13] | 2.02 (0.06) mol/mol of compound | – | essentially quantitative amounts of NO | – | – | – | – |
| CCOC(=O)N1CCCN(/[N+]([O-])=N/Oc2ccc([N+](=O)[O-])cc2C#N)CC1 [Compound 15] | 2.01 (0.03) mol/mol of compound | – | essentially quantitative amounts of NO | – | – | – | – |
| CCOC(=O)N1CCCN(/[N+]([O-])=N/Oc2ccc(C#N)cc2[N+](=O)[O-])CC1 [Compound 16] | 1.96 (0.04) mol/mol of compound | – | essentially quantitative amounts of NO | – | – | – | – |
| CCOC(=O)N1CCN(/[N+]([O-])=N/Oc2ccc([N+](=O)[O-])cc2[N+](=O)[O-])CC1 [JS-K, reference compound] | 1.96 (0.03) mol/mol of compound | near complete metabolic turnover of JS-K in as few as ten minutes | – | – | – | – | – |
